Bioassay records deposited in PubChem by several laboratories.
H9c2 TAG inh: inhibitors of triacylglycerol accumulation, primary screen, cell-based, uHTS, fluorescence, H9c2 | H9c2 cells, Nile Red lipid (TAG) fluorescence; cells loaded with 200 µM oleic acid | inhibition, % at 12.5 µM | 230,000 compounds, 0.66% hits;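 active = pattern-corrected inhibition of lipid staining of at least 50% with the nuclear-stain viability signal not falling by more than 50%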;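 also: 0% = DMSO wells and 100% = triacsin C control wells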
sPLA2-III inh: human group III sPLA2 inhibitors, primary screen, biochemical, QFRET, BODIPY PC-A2 liposome substrate; Group 3 secretory phospholipase A2 (Homo sapiens), Q9NZ20; QFRET BODIPY PC-A2 liposome hydrolysis, fluorescence; inhibition, % at 12.2 µM; 370,000 compounds, 0.56% hits;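 active = inhibition above mean plus 3 SD of compounds lying within the high and low control bounds, cut at about 19% in these data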;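 also: 0% = median of test compound wells and 100% = no enzyme DMSO wells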
Target sequence (Q9NZ20 whole entry, looked up): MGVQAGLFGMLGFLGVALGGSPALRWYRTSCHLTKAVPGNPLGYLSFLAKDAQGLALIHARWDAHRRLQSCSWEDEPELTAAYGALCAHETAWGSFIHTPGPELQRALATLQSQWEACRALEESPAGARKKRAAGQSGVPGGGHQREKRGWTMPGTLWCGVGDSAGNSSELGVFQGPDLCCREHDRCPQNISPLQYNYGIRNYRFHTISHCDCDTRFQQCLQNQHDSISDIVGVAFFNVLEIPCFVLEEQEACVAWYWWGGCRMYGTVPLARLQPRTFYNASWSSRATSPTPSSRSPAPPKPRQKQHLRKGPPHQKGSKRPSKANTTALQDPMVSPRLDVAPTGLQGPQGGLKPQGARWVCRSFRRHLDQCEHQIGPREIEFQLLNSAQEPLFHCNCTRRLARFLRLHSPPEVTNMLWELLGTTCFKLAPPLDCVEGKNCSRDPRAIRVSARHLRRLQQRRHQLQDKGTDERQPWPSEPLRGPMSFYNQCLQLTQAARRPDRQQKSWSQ
MT1-MMP act inh: blockers of MT1-MMP proenzyme processing, primary screen, HT1080 RFP-PRO-GFP cells, GFP/RFP fluorescence; Matrix metalloproteinase-14 (Homo sapiens), P50281; GFP/RFP ratio fluorescence, overnight; percent of plate control window, DMSO zero; GFP/RFP ratio change, % at 20 µM; 360,000 compounds, 0.061% hits;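 active = GFP/RFP ratio change of at least 30% with cell ATP level not reduced by more than half and red fluorescence within 50% of control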
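Assay system: RFP-PRO-GFP reporter HT1080 cells; read-out basis: GFP/RFP fluorescence ratio; benchmarks: DMSO wells and RFP-L50D-GFP cells; doses: 20 µM single dose, 1% DMSO; schedule: overnight cell settling, then overnight compound exposure, 37 °C, 5% CO2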
Efflux pump mplx: inhibitors of Candida efflux pumps in yeast, primary screen, S. cerevisiae, Nile Red, multiplex; S. cerevisiae Candida pump triplex; 330,000 compounds, 0.44% hits; inhibition, % at 10 µM;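 active = plate passing quality check with inhibition over a set limit, or well fluorescence over plate mean plus 4 SD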;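 also: Nile Red retained in pooled yeast measured as flow cytometry median fluorescence; 0% = buffer negative control and 100% = Enniatin B positive control; higher means more Nile Red kept so more efflux inhibition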
TAG conf: triacylglycerol accumulation inhibitors, retest, confirmation, cell-based, single concentration, Nile Red fluorescence, H9c2. AID 651629, 2012. 990 compounds, 71% hits. shares compounds with H9c2 TAG inh. inhibition, % at 12.5 µM. H9c2 lipid accumulation; cells loaded with 200 µM oleic acid;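 active = mean inhibition across replicates of 40% or more; inactive = mean inhibition below 40%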;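 also: plate controls were DMSO only wells for no effect and Triacsin C treated wells for full effect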
* hit, by the source's call; . = no result shown. An excerpt weighted towards active compounds, which were near 1.3% of everything screened.

SMILES | H9c2 TAG inh | sPLA2-III inh | MT1-MMP act inh | Efflux pump mplx | TAG conf
CC(C)CNC(=O)c1coc(=O)c(Br)c1 | 60* | -1 | 10 | 0 | 17
Cc1cc(=O)oc(C)c1C(=O)Nc1cccc(F)c1 | 51* | 16 | 0 | 0 | -6
CCCCNC(=O)c1cnc(Cc2c[nH]c3ccccc23)c(I)c1 | 65* | -64 | 1 | . | 15
COc1cc(NC(=O)Nc2nc(C(N)CCc3ccccc3)cs2)cc(OC)c1OC (configuration not stated) | 83* | -7 | 3 | . | 89*
Cc1ccc(S(=O)(=O)Nc2ccc3cn[nH]c3c2)cc1 | 6 | -21 | 3 | 0 | .
CCOc1ccc(CSC(=N)N)cc1 | -4 | 10 | 1 | 0 | .
CCOC(=O)Nc1ccc2c(c1)C(=NNC(=S)NC)c1ccccc1-2 | 58* | -12 | 6 | . | 70*
CSC1=NC(C(Cl)(Cl)Cl)N=C(c2ccc(C)cc2)N1 (configuration not stated) | 56* | 4 | -2 | 0 | 50*
COC(=O)[C@]12C[C@H](CC(=O)N3CCCCC3)C(=O)N(CCC3=CCCCC3)C1=C[C@H](COCc1ccccc1)O[C@@H]2C | . | -11 | . | . | .
NC(=O)N/N=C/c1c(Sc2nnnn2-c2ccccc2)nc2ccccn2c1=O | 52* | 4 | -9 | 0 | 64*
C=CS(=O)(=O)N(Cc1ccc(F)cc1)C(=C)C(=O)OC | . | 19 | . | . | .
CC1Cc2ccccc2N1CC(=O)Nc1cccc(S(N)(=O)=O)c1 (configuration not stated) | -7 | 3 | 7 | 0 | .
O=C(c1ccco1)N1CCc2[nH]nc(-c3ccccc3)c2C1 | . | -5 | 2 | 0 | .
c1ccc(Nc2nc(N3CCNCC3)nc(N3CCOCC3)n2)cc1 | 88* | -5 | -18 | 0 | 35
CCCC[C@H](CN[C@@H](CNC)[C@H](C)CC)NCCC12CCC(CC1)C2 | 51* | 14 | 12 | 0 | 70*
COc1ccc(-n2cc(CN3CCCC3)c(-c3cccc(F)c3)n2)cc1 | 80* | -15 | 1 | 0 | 25
Cc1c(P(=S)(c2ccccc2)c2ccccc2)[n+]2ccccc2n1C/C=C/c1ccccc1 | 83* | 8 | -12 | . | 90*
CCOC(=O)C1CCCCN1C(=O)c1cc2ccc(OC)cc2c2cc(OC)c(OC)cc12 (configuration not stated) | 54* | -4 | 0 | . | 25
c1ccc(N(c2ccccc2)c2nc(N3CCCC3)nc(-n3ccnc3)n2)cc1 | 60* | -1 | -22 | 0 | 43*
COc1cc(OC)c2c(-c3ccccc3)cc(=O)oc2c1C(CCN1CCCCC1)c1ccc2c(c1)OCO2 (configuration not stated) | 58* | -17 | -2 | . | 41*
O=C(NC(=S)NCCc1ccccc1)C1CCCCC1 | -7 | 5 | -18 | -1 | .
N=C1C(c2ccccc2)=C(O)CN1c1cccc2ccccc12 | 10 | -2 | 0 | 0 | .
CC(c1ccc(NC(=O)OC(C)(C)C)cc1)c1cn(C)c2ccccc12 (configuration not stated) | . | -37 | . | . | .
NNC(=O)CCN1CCCCC1 | 83* | 2 | -2 | 0 | 3
CC(C)N(C#N)c1nc(N2CCOCC2)nc(N2CCOCC2)n1 | 51* | -5 | 2 | 0 | 32
SMILES | H9c2 TAG inh | sPLA2-III inh | MT1-MMP act inh | Efflux pump mplx | TAG conf
Cc1ccc(NC(=O)c2nc[nH]c2C(=O)NCCCCCCNC(=O)c2[nH]cnc2C(=O)Nc2ccc(C)cc2)cc1 | 109* | -1 | -2 | 0 | 95*
O=C(O)c1cccc2[nH]c(C(F)(F)F)nc12 | 2 | -1 | 3 | 0 | .
OCCN1CCN(CCCN2c3ccccc3Sc3ccc(Cl)cc32)CC1 | 17 | -8 | 0 | 0 | .
Fc1ccc(NC(=S)NCc2cccs2)cc1 | . | 0 | . | 1 | .
Cc1nc2c(ccc3nc(NC(=O)Cc4cccc5ccccc45)sc32)s1 | 51* | -14 | -5 | 0 | 58*
C[n+]1ccc(/C=C/c2ccc(Br)cc2)cc1 | -2 | -1 | -4 | 0 | .
O=C(O)c1ccc(-c2nc(-c3ccccc3)c(-c3ccccc3)[nH]2)cc1 | . | -18 | 7 | 0 | .
O=C1c2ccccc2C(=O)c2c1ccc(C(=O)N1CCCCC1)c2NCCO | 83* | 3 | 23 | 0 | 83*
Cc1ccc(S(=O)(=O)N2CCOCC2)cc1NC(=O)COC(=O)Cc1cccs1 | 6 | -8 | 8 | 0 | .
CCOCc1nc2nc(Cl)c(Cl)nc2[nH]1 | -9 | 6 | -20 | . | .
Cc1onc(-c2ccccc2)c1C(=O)Nc1cc(C(F)(F)F)ccc1N1CCOCC1 | 52* | 0 | -4 | 0 | 62*
C=CCCC1CN(Cc2ccc(OC)cc2)S(=O)(=O)c2c(cccc2N2CCCCC2)O1 (configuration not stated) | . | 16 | . | . | .
COc1cc2c(cc1[N+](=O)[O-])-c1ccc([N+](=O)[O-])cc1C2=NNC(N)=S | 52* | . | 14 | . | 42*
CC(=O)Nc1ccc(NC(=O)C(C)OC(=O)c2ccc3ccccc3n2)cc1 (configuration not stated) | 10 | -3 | -3 | 0 | .
CCOc1cc(C(=O)N/N=C/c2cn(-c3ccccc3)nc2-c2cc3ccccc3o2)cc(OCC)c1OCC | 59* | 1 | 1 | . | 63*
CCc1nc2ccc(C(=O)NCc3ccc4c(c3)OCO4)cn2c1N(CCC(C)C)CCN(C)C | 73* | 0 | -2 | . | 30
O=C(Nc1cccc(Cl)c1)c1nc[nH]c1C(=O)NCCCNC(=O)c1[nH]cnc1C(=O)Nc1cccc(Cl)c1 | 70* | 2 | 9 | 0 | 85*
COc1ccc(C(=O)Nn2c(SCc3ccc([N+](=O)[O-])cc3)nc3ccccc3c2=O)cc1 | . | -12 | 1 | 0 | .
CNC(=S)NN=C(C)CCCC(C)=NNC(=S)NC | 71* | 2 | 2 | . | 95*
CCOC(=O)C1=C(Cc2ccc(F)cc2)C(=O)c2ccccc2C1=O | . | -5 | -76 | 0 | .
COc1ccc(-c2ccc3c(n2)CCCN3Cc2ccccc2C(F)(F)F)cc1 | . | 17 | . | . | .
CNc1nc(-c2ccccc2)nc(-c2ccc(OC)cc2)c1C#N | -4 | 0 | -1 | 0 | .
COc1cc2ccccc2cc1C(=O)N/N=C/c1cccs1 | 55* | 10 | 10 | . | 64*
